Test results reported in ChEMBL document CHEMBL1123055, “Preparation of biologically active ristocetin derivatives: replacements of the 1'-amino group” (J Med Chem, 1985).
Converted amounts (≈) assume the structure as drawn.

Experiments:
[1] = Association constant was evaluated towards synthetic peptidoglycan analogue Ac2-Lys-D-Ala-D-Ala; assay type: ADME
In short: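 Differential UV spectroscopy in tandem cells, 2 cm total path. Antibiotic at 50 μg/mL in 20 mM sodium citrate buffer pH 5.1, with 10% methanol for poorly water-soluble compounds. Ac2-Lys-D-Ala-D-Ala peptide added stepwise. Absorbance change followed at the wavelength of maximal change, and the association constant K_A derived from it.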

Streptococcus pyogenes = assay: The antibacterial activity was evaluated as minimal inhibitory concentration (MIC) against Streptococcus pyogenes C203; assay type: functional
In short: (§1)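 Twofold agar dilution of compound in 10 mL brain heart infusion agar. Organisms grown 24 h, diluted 1/100, inoculum applied by multipoint replicator. Plates incubated at 35 °C (24 h per table footnote; 25 h per methods). MIC read as lowest inhibiting concentration, μg/mL. Ristocetin run as standard.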

Staphylococcus aureus = assay: The antibacterial activity was evaluated as minimal inhibitory concentration (MIC) against Staphylococcus aureus Smith; assay type: functional; in short: as §1
[2] = tested on: Staphylococcus epidermidis; assay: The antibacterial activity was evaluated as minimal inhibitory concentration (MIC) against Staphylococcus epidermis 3519; assay type: functional; in short: as §1
Enterococcus faecalis = assay: The antibacterial activity was evaluated as minimal inhibitory concentration (MIC) against Streptococcus faecalis 10541; assay type: functional; in short: as §1

| K A [1] | MIC (Streptococcus pyogenes) | MIC (Staphylococcus aureus) | MIC [2] | MIC (Enterococcus faecalis) | Structure (SMILES) |
| --- | --- | --- | --- | --- | --- |
| 600000 M⁻¹ | 1.56 µg/mL (≈ 0.754 µM) | 12.5 µg/mL (≈ 6.04 µM) | 25 µg/mL (≈ 12.1 µM) | 6.2 µg/mL (≈ 3 µM) | COC(=O)[C@H]1NC(=O)[C@H]2NC(=O)[C@H](NC(=O)[C@@H]3NC(=O)[C@H]4NC(=O)[C@H](NC(=O)[C@H](N)c5ccc(O)c(c5)Oc5cc4cc(O)c5C)[C@H](O)c4ccc(cc4)Oc4cc3cc(c4O[C@H]3O[C@H](CO[C@H]4O[C@H](C)[C@@H](O)[C@@H](O)[C@@H]4O)[C@H](O)[C@H](O)[C@H]3O[C@H]3O[C@@H](CO)[C@@H](O)[C@@H](O)[C@H]3O[C@H]3OC[C@@H](O)[C@@H](O)[C@H]3O)Oc3ccc(cc3)[C@H]2O[C@@H]2C[C@@H](N)[C@@H](O)[C@@H](C)O2)c2ccc(O)c(c2)-c2c(O[C@@H]3O[C@H](CO)[C@@H](O)[C@@H](O)[C@@H]3O)cc(O)cc21 |
| 140000 M⁻¹ | 3.1 µg/mL (≈ 2.55 µM) | 6.2 µg/mL (≈ 5.1 µM) | 6.2 µg/mL (≈ 5.1 µM) | 6.2 µg/mL (≈ 5.1 µM) | COC(=O)[C@H]1NC(=O)C2NC(=O)[C@H](NC(=O)[C@@H]3NC(=O)[C@H]4NC(=O)[C@H](NC(=O)[C@@H](NC(C)=O)c5ccc(O)c(c5)Oc5cc4cc(O)c5C)[C@H](O)c4ccc(cc4)Oc4cc3cc(c4O)Oc3ccc(cc3)C2O)c2ccc(O)c(c2)-c2c(O)cc(O)cc21 (stereo not given in full) |
| 670000 M⁻¹ | 3.1 µg/mL (≈ 2.64 µM) | 3.1 µg/mL (≈ 2.64 µM) | 3.1 µg/mL (≈ 2.64 µM) | 3.1 µg/mL (≈ 2.64 µM) | COC(=O)[C@H]1NC(=O)C2NC(=O)[C@H](NC(=O)[C@@H]3NC(=O)[C@H]4NC(=O)[C@H](NC(=O)[C@@H](N)c5ccc(O)c(c5)Oc5cc4cc(O)c5C)[C@H](O)c4ccc(cc4)Oc4cc3cc(c4O)Oc3ccc(cc3)C2O)c2ccc(O)c(c2)-c2c(O)cc(O)cc21 (stereo not given in full) |
| 20000 M⁻¹ | 25 µg/mL (≈ 21.3 µM) | 25 µg/mL (≈ 21.3 µM) | 50 µg/mL (≈ 42.6 µM) | 50 µg/mL (≈ 42.6 µM) | COC(=O)[C@H]1NC(=O)C2NC(=O)[C@H](NC(=O)[C@@H]3NC(=O)[C@H]4NC(=O)[C@H](NC(=O)[C@H](N)c5ccc(O)c(c5)Oc5cc4cc(O)c5C)[C@H](O)c4ccc(cc4)Oc4cc3cc(c4O)Oc3ccc(cc3)C2O)c2ccc(O)c(c2)-c2c(O)cc(O)cc21 (stereo not given in full) |
| 150000 M⁻¹ | 6.2 µg/mL (≈ 5.28 µM) | 12.5 µg/mL (≈ 10.6 µM) | 12.5 µg/mL (≈ 10.6 µM) | 6.2 µg/mL (≈ 5.28 µM) | COC(=O)[C@H]1NC(=O)C2NC(=O)[C@H](NC(=O)[C@@H]3NC(=O)[C@H]4NC(=O)[C@H](NC(=O)[C@H](O)c5ccc(O)c(c5)Oc5cc4cc(O)c5C)[C@H](O)c4ccc(cc4)Oc4cc3cc(c4O)Oc3ccc(cc3)C2O)c2ccc(O)c(c2)-c2c(O)cc(O)cc21 (stereo not given in full) |
| 560000 M⁻¹ | 3.1 µg/mL (≈ 2.64 µM) | 6.2 µg/mL (≈ 5.29 µM) | 12.5 µg/mL (≈ 10.7 µM) | 12.5 µg/mL (≈ 10.7 µM) | COC(=O)[C@H]1NC(=O)C2NC(=O)[C@H](NC(=O)[C@@H]3NC(=O)[C@H]4NC(=O)[C@H](NC(=O)C(=O)c5ccc(O)c(c5)Oc5cc4cc(O)c5C)[C@H](O)c4ccc(cc4)Oc4cc3cc(c4O)Oc3ccc(cc3)C2O)c2ccc(O)c(c2)-c2c(O)cc(O)cc21 (stereo not given in full) |
| 960000 M⁻¹ | 1.56 µg/mL (≈ 1.31 µM) | 3.1 µg/mL (≈ 2.61 µM) | 3.1 µg/mL (≈ 2.61 µM) | 3.1 µg/mL (≈ 2.61 µM) | COC(=O)[C@H]1NC(=O)C2NC(=O)[C@H](NC(=O)[C@@H]3NC(=O)[C@H]4NC(=O)[C@H](NC(=O)/C(=N/O)c5ccc(O)c(c5)Oc5cc4cc(O)c5C)[C@H](O)c4ccc(cc4)Oc4cc3cc(c4O)Oc3ccc(cc3)C2O)c2ccc(O)c(c2)-c2c(O)cc(O)cc21 (stereo not given in full) |
